RGS4 inh: RGS4 inhibitors, primary screen, cell-based, HEK293 M3R inducible RGS4, calcium flux. Regulator of G-protein signaling 4 (Homo sapiens), P49798. Fluo-4 calcium flux; hits give high values; triggered by carbachol at its EC20. B-score at 10 µM. 310,000 tested, 0.45% active;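 active = B-score, a plate-corrected calcium signal, over three deviations above library mean, with baseline fluorescence within five deviations of library mean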;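 also: RGS4 expression induced by doxycycline in cells with stable M3 receptor; B-score is computed from the integrated fluorescence ratio over baseline after carbachol; higher B-score means a larger calcium signal and so more RGS4 inhibition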
Target sequence (P49798 whole entry, looked up): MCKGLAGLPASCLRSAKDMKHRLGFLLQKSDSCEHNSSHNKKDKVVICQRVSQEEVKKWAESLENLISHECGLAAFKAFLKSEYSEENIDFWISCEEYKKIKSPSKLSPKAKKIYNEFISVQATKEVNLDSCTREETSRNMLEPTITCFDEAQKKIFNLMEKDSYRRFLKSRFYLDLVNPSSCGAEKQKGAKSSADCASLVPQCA
MrgX1 allo act: positive allosteric modulators of MrgX1, primary screen, HEK293 cells, Fluo-4 calcium flux; AID 588675, 2011; B-score at 10 µM; FDSS; hits give high values; 310,000 tested, 0.63% active;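 active = plate-corrected calcium response at least 3 library SD above typical, normal starting fluorescence, not activating the receptor alone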;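 also: compound read alongside a low EC10 to EC30 dose of BAM8-22 agonist; peak minus trough fluorescence over baseline measured at the second addition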
Target sequence (Q96LB2 whole entry, looked up): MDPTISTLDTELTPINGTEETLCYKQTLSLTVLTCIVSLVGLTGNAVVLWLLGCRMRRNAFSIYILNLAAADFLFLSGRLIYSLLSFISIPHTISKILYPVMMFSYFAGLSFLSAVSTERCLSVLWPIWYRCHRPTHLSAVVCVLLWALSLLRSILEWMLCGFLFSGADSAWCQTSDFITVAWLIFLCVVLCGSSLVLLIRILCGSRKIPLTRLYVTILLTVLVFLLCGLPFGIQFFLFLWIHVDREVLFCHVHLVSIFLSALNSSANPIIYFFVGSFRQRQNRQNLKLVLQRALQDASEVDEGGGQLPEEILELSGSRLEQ
RGS4 pot: RGS4 potentiators or activators, primary screen, cell-based, HEK293 M3R inducible RGS4, calcium flux; carbachol calcium flux Fluo4; hits give low values; B-score at 10 µM; 310,000 tested, 0.92% active;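 active = B-score of the integrated calcium signal more than 4 SD below the library mean, with starting fluorescence not abnormally high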;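 also: negative B-score means reduced calcium response which marks RGS4 activation or potentiation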
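Detection: kinetic calcium fluorescence imaging with Fluo4-AM dye, 2 µM / Material: HEK293 cells with stable M3R and inducible RGS4 / Schedule: recording 10 s baseline at 1 Hz, 100 s post-agonist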
MrgX1 agonist: agonists of human MrgX1 receptor, primary screen, HEK293 cells, Fluo-4 calcium flux; Mas-related G-protein coupled receptor member X1 (Homo sapiens), Q96LB2; Fluo-4 calcium fluorescence, agonist mode; hits give high values; B-score at 10 µM; 310,000 tested, 0.44% active; AID 588627, 2011;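 active = calcium response B-score plate-corrected fluorescence ratio at least 3 library SD, with starting fluorescence B-score inside 5 SD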
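Material: MrgX1-expressing HEK293 cells; input: 15,000 cells per well; doses: test compound given as first of three sequential additions; schedule: overnight plating before 1 h dye loading; technique: Fluo-4 NW calcium-flux fluorescence, kinetic read; evaluation: baseline-normalised fluorescence change ratio, B-scored; control set: plate-wise positive and negative controls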
MrgX1 antag: antagonists of human MrgX1 receptor, primary screen, HEK293 cells, Fluo-4 calcium flux; Mas-related G-protein coupled receptor member X1 (Homo sapiens), Q96LB2; BAM8-22 antagonism; hits give low values; B-score at 10 µM; 310,000 tested, 1.3% active; AID 588676, 2011;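 active = calcium-response B-score plate-corrected more than 3 library SD below zero, starting fluorescence within 5 deviations, no agonist response on first addition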;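 also: peak minus trough fluorescence over baseline after final BAM8-22 challenge near maximal dose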
A number is an active result; i = inactive; nt = no result given. Compounds with a hit are over-represented: about 3.5% of the library has one in this group of screens.

SMILES | RGS4 inh | MrgX1 allo act | RGS4 pot | MrgX1 agonist | MrgX1 antag
CC1CCCN(Cc2ccc(OCc3ccccc3)cc2)C1 (stereo unspecified) | i | i | -7.6 | i | i
CC(C)C(=O)N1CCN(c2ccccc2NC(=O)COc2ccccc2)CC1 | i | i | i | i | i
Cc1cccc(NC(=O)COC(=O)c2cccc3c2C(=O)c2ccccc2C3=O)c1C | i | i | -7.2 | i | i
Cn1c(=O)c(=O)n(C)c2cc(N3CCCC3)c(NS(=O)(=O)c3ccc(Cl)cc3)cc21 | i | i | i | i | i
NS(=O)(=O)c1ccc(N/N=C/c2ccncc2)cc1 | i | i | i | i | i
CCOC(=O)c1sc(NC(=O)c2cccs2)cc1C | i | i | i | i | i
CCOC(=O)Cc1csc(NC(=O)c2sc3nc4ccc(CC)cc4cc3c2N)n1 | i | i | i | i | i
Cc1cc(/C=C2/C(=N)N3C(=NC2=O)SN=C3S(C)(=O)=O)c(C)n1-c1ccccc1F | i | 11 | i | i | i
O=C(NCc1ccccc1Cl)/C(=C\c1cccnc1)NC(=O)c1ccccc1 | i | i | i | i | i
Cc1cc(/C=c2\sc3nc4ccccc4n3c2=O)c(C)n1-c1ccc(C(=O)O)cc1 | i | nt | -7.3 | nt | nt
CCCOc1ccc(-c2nn(-c3ccccc3)cc2/C=C2\SC(=S)N(C3CCS(=O)(=O)C3)C2=O)cc1 (stereo unspecified) | i | i | i | i | i
COc1c(CC=C(C)C)cc(C2CC(=O)c3c(O)cc(O)cc3O2)c(CC=C(C)C)c1O (stereo unspecified) | i | i | -7.6 | i | i
COCCn1c(Cc2ccccc2)nnc1SCC(=O)N1CCCCC1C (stereo unspecified) | i | i | i | i | -8.2
O=C(/C=C/c1ccc(Br)cc1)c1ccco1 | i | i | i | i | i
CCc1nc2ccccc2c(=O)n1NC(=O)c1c(O)c2ccccc2n(CC)c1=O | i | 12 | i | i | i
CC1C(=NO)C(C)C(c2ccc(N(C)C)cc2)NC1c1ccc(N(C)C)cc1 (stereo unspecified) | i | 14 | i | i | i
Cc1ccc(S(=O)(=O)N2[C@@H](c3ccccc3F)C(C(=O)O)=CC[C@H]2c2ccc3c(c2)OCO3)cc1 | nt | 14 | nt | i | i
Cc1ccc(CNC(=O)COC(=O)c2ccc(S(=O)(=O)N(C)C)cc2)cc1 | i | i | i | i | i
CCN1CCN(c2ncnc3scc(-c4ccc(C)cc4)c23)CC1 | i | i | i | i | i
Cc1ccc(C(c2nnnn2CC2CCCO2)N2CCN(Cc3ccccc3)CC2)cc1 (stereo unspecified) | i | i | i | i | i
O=c1c2ccccc2[nH]c(=S)n1CCCN1CCN(c2ccccc2)CC1 | i | i | i | i | i
Cc1ccc(C(O)(CCN2CCCCC2)c2ccccc2)cc1 (stereo unspecified) | i | i | -7.6 | i | i
CC(C)N1CCN(Cc2ccc(OCc3ccccc3)cc2)CC1CCO (stereo unspecified) | i | i | -7 | i | i
COc1ccc(CC(=O)Nc2ccc(-c3nnc(-c4ccccc4)o3)cc2)cc1OC | i | i | i | i | i
C[C@@H]1O[C@@H](OC2C(O)C(OCCc3ccc(O)c(O)c3)OC(CO)C2OC(=O)/C=C/c2ccc(O)c(O)c2)[C@H](O)[C@H](O)[C@H]1O (stereo partly specified) | i | i | i | i | -5.1
SMILES | RGS4 inh | MrgX1 allo act | RGS4 pot | MrgX1 agonist | MrgX1 antag
C/C(=N\NC(=S)NC1CCCCC1)c1ccc(Cl)c(Cl)c1 | i | i | i | i | -4.9
COc1ccc(-c2nn(-c3ccccc3)cc2/C=C2/SC(=S)N(CCC(=O)O)C2=O)c(C)c1 | i | i | -7.7 | i | i
CCn1c2ccc(C)cc2c2nnc(NN)nc21 | i | i | i | 29 | i
CC(C)CNC(=O)c1cc(=O)[nH]c2ccc(S(=O)(=O)Nc3ccc(F)cc3)cc12 | i | i | i | i | i
Cc1ccc(S(=O)(=O)N2[C@@H](c3ccc(Cl)cc3)C(C(=O)O)=CC[C@H]2c2ccc(Cl)c(Cl)c2)cc1 | nt | i | nt | i | -5.1
CN(C1CCCCC1)S(=O)(=O)c1ccc2c(c1)c(=O)c(C(=O)NCCN1CCCC1)cn2C | i | i | i | i | -4.6
CC(=O)NC1C(=O)N(CCN2CCOCC2)c2ccc(C)cc21 (stereo unspecified) | i | i | i | i | -6.1
C=CCN=c1scc(-c2ccccc2)n1/N=C/c1ccccn1 | i | 14 | i | i | i
COc1ccccc1CNC(=O)C1=CCN(S(=O)(=O)c2ccc(C)cc2)CC1 | i | i | i | i | i
COc1ccccc1NC(=O)CCCC(=O)OCC(F)(F)C(F)F | i | i | i | i | -6.18
CCOc1ccccc1C(C(=O)NC1CCCC1)N(C(=O)c1csnn1)C1CC1 (stereo unspecified) | i | i | i | i | i
COc1ccc(OC)c(S(=O)(=O)N2CCC(C(=O)N3CCCC3)CC2)c1 | i | i | i | i | i
COc1cc(/C=N/c2oc(C)c(C)c2C#N)cc(Br)c1O | i | i | i | i | i
CCC(=O)O[C@]1(C(=O)SCF)[C@H](C)C[C@H]2[C@@H]3C[C@H](F)C4=CC(=O)C=C[C@]4(C)[C@@]3(F)[C@@H](O)C[C@@]21C | i | i | i | i | -6.2
NS(=O)(=O)c1ccc(CNC(=O)c2cc(=O)c3cc(Cl)ccc3o2)cc1 | i | i | i | i | i
COc1ccccc1C(C)Nc1nc(-c2cccnc2)nc2ccccc12 (stereo unspecified) | i | i | -7.1 | i | i
Cc1ccc2nc(Nc3nc(C)cc(-c4ccccc4)n3)[nH]c(=O)c2c1 | i | i | i | i | i
COc1ccc([C@@H]2CC=C(C(=O)O)CN2S(=O)(=O)c2ccc(Cl)cc2)cc1 | nt | 8 | nt | i | i
O=C(NC1CC2CCCC(C1)N2C(=S)Nc1ccc(Cl)cc1)C1CC1 (stereo unspecified) | i | i | -6.98 | i | i
COC(=O)c1cc(Sc2cccc(Cl)c2Cl)ccn1 | i | i | i | i | i
COc1ccccc1CN1CCC(CNS(=O)(=O)c2cc(-c3cc(C)no3)ccc2OC)CC1 | i | i | -7.6 | i | i
O=S(=O)(Cc1noc(-c2ccccc2Cl)n1)c1ccccn1 | i | i | i | i | i
CCC(C)C(NC(=O)OC(C)(C)C)C(=O)NC(Cc1ccccc1)C(=O)OC (stereo unspecified) | i | 7.3 | i | i | i
O=C(NNS(=O)(=O)c1ccccc1[N+](=O)[O-])c1cccnc1 | i | i | i | i | i
Cc1nn(-c2cccc(Cl)c2)c2nc(-c3ccco3)cc(C(=O)O)c12 | i | i | i | i | i
SMILES | RGS4 inh | MrgX1 allo act | RGS4 pot | MrgX1 agonist | MrgX1 antag
CN1CCN(C2=Cc3ccccc3Sc3cc(F)c(F)cc32)CC1 | i | i | i | i | i
O=C1CC(c2ccc(O)c(O)c2)Oc2c1ccc(O)c2O (stereo unspecified) | nt | i | nt | i | i
Cc1c2ccccc2nc2c(F)c(N(C)C)c(F)c(F)c12 | i | i | i | i | -8.12
C=CC[n+]1c(-c2ccccc2)csc1NC(C)(C)C | i | i | i | i | -4.9
Cc1ccc(OCC(=O)Oc2c(C)cccc2C)cc1C | i | i | i | i | i
O=c1c2ccc(Cl)cc2nc(-c2cccc(C(F)(F)F)c2)n1O | i | i | i | 47 | i

Source: PubChem BioAssay
